Where two headings read alike, the source gives them in different places.
What was measured:
human σ2 receptor = human σ2 receptor (Homo sapiens, UniProt Q5BJF2); assay: Competition binding of [3H]-DTG in Expi293 membranes expressing σ2 receptor; settings: for Selectivity (σ1/σ2): ratio of σ1 Ki to σ2 Ki
How it was run: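 σ2-expressing Expi293 membranes were made by osmotic lysis (20 mM HEPES pH 7.5, 2 mM MgCl2), spun at 20,000 × g, and kept in 50 mM Tris pH 8.0 at −80 °C. Assay buffer: 50 mM Tris pH 8.0, 0.1% BSA, 10 nM [3H]-DTG and graded competitor; 37 °C, 90 min. 10 μM haloperidol set nonspecific binding. Filtration, scintillation counting; Ki by Cheng-Prusoff using measured probe Kd.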

[1] = Pharmacokinetics in male CD-1 mice, plasma and brain; format: in vivo; settings: 10 mg/kg subcutaneous
SNI mice = assay: Spared nerve injury; format: in vivo; settings: for anti-allodynic effect, mechanical thresholds versus vehicle: systemic (subcutaneous) administration to SNI mice
How it was run: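 Spared nerve injury under isoflurane: two sciatic branches ligated and transected, sural nerve intact; mice tested 7–14 days later. Test compound (10, 20 or 30 mg/kg) or vehicle (saline, cyclodextrin, kolliphor) given subcutaneously, random assignment. Hindpaw von Frey thresholds by up-down method at 1, 24, 48 h. Thresholds normalized to each mouse's post-SNI baseline; n = 5–10; ANOVA with Dunnett's test.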

mice = assay: Rotarod; format: in vivo; settings: 1 hour or 24 hours post-injection; Z1665845742 10 mg/kg, Z4857158944 20 mg/kg, Z4446724338 10 mg/kg
σ1 receptor = σ1 receptor (Homo sapiens, UniProt Q99720); assay: Competition binding versus σ1 receptor; settings: read-out: Ki (nM) σ1
σ1 receptor, sequence (Q99720 whole entry, species assumed): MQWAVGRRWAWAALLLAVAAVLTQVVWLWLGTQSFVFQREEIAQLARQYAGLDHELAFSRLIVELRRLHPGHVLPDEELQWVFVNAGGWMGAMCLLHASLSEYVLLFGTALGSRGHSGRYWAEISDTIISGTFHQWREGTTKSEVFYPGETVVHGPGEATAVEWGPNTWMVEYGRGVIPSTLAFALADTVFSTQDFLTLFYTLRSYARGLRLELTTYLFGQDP

[2] = tested on: σ2 mutants (His21, Gln77); assay: Competition binding in σ2 receptor mutants disrupting water coordination; design: species or system human
How it was run: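 Expi293 membranes carrying wild-type or mutant σ2 (lysed osmotically in 20 mM HEPES pH 7.5, 2 mM MgCl2; pellet at 20,000 × g), in 50 mM Tris pH 8.0, 0.1% BSA, with 10 nM [3H]-DTG and graded competitor. Incubated 37 °C, 90 min, shaking. Filtered on PEI-soaked glass fibre, scintillation counted. Nonspecific binding with 10 μM haloperidol. Ki by Cheng-Prusoff; three technical replicates, mean ± SEM.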

[3] = read-out: Ki (nM) σ2, competition with 10 nM [3H]-DTG

human σ2 receptor, sequence (Q5BJF2 whole entry): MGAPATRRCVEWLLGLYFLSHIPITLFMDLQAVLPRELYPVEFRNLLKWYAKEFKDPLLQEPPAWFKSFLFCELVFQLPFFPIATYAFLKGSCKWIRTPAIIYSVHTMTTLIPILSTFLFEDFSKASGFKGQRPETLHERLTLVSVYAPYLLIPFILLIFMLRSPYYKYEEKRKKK

SMILES | Selectivity (σ1/σ2) (human σ2 receptor) | Ki (human σ2 receptor; [3]) [nM] | Ki (σ1 receptor) [nM] | other results
OC(CCc1ccccc1)CN1CC=C(c2c[nH]c3ncccc23)CC1 (stereo not shown) [Z1665845742] | – | – | – | selectivity for σ2 over σ1 (human σ2 receptor): 47 fold; Ki (human σ2 receptor; read-out: σ2 Ki (affinity)): 5 nM; AUC0→t (AUClast) ([1]; brain): 436000 ng·min/mL (g); AUC0→∞ (AUCinf_obs) ([1]; brain): 509000 ng·min/mL (g); Cmax ([1]; brain): 3150 ng/mL (g); Kel (Lambda_z) ([1]; brain): 0.000928 min⁻¹; T1/2 (HL_Lambda_z) ([1]; brain): 12.4 h; Tmax ([1]; brain): 0.333 h; AUC0→t (AUClast) ([1]; plasma): 99000 ng·min/mL (g); AUC0→∞ (AUCinf_obs) ([1]; plasma): 112000 ng·min/mL (g); Cmax ([1]; plasma): 968 ng/mL (g); Kel (Lambda_z) ([1]; plasma): 0.00374 min⁻¹; T1/2 (HL_Lambda_z) ([1]; plasma): 3.08 h; Tmax ([1]; plasma): 0.333 h; anti-allodynic effect, mechanical thresholds versus vehicle (SNI mice): anti-allodynic; sedation or motor impairment on the rotarod (mice): No sedation or motor impairment
C[C@@H](c1ccccc1)[C@@H](O)CN1CCC(c2c[nH]c3ncccc23)CC1 [ZINC000450573233] | 30 | 4.3 | 128 | –
O[C@@]1(CNCc2cccc3c2OCC3)CCc2ccccc21 [ZINC000921927365] | 18 | 67.3 | 1190 | –
C1=C(c2c[nH]c3ccccc23)CCN(CCCc2ccccc2)C1 [Z295861754] | – | – | – | decrease in σ2 affinity (human σ2 receptor; versus parent Z1241145220): 8 fold
CC(C)CCO[C@@H]1CCN(C[C@H]2CC3(CCCCC3)CO2)C1 [ZINC001196519317] | 5.6 | 2.4 | 13.4 | –
CC[C@@H](CO)N1CCC(CCc2ccc(F)cc2F)CC1 [ZINC001460312963] | 0.3 | 5.2 | 1.7 | –
CC1CCC(O)(CN2CC(Cc3ccc(F)c(F)c3)C2)CC1 (stereo not shown) [ZINC000548355486] | 2 | 2.4 | 4.9 | –
O[C@@H](COCc1ccccc1F)CN1CC(Cc2ccccc2C(F)(F)F)C1 [ZINC001254761628] | 11.3 | 4.7 | 53 | –
CC(C)(NCc1ccc2c(c1)OCCO2)[C@H](O)c1ccccc1 [ZINC000895657866] | 46 | 21.4 | 990 | –
Cc1ccc(CC2CN(CC3(O)CCSCC3)C2)cc1 [ZINC000656714762] | 0.1 | 67.8 | 4.6 | –
CCCN1CCC=C(c2cc(-c3ccc(C)cc3)no2)C1 [PD-144418] | – | – | – | anti-allodynic effect, mechanical thresholds versus vehicle (SNI mice): anti-allodynia; anti-allodynia 24 or 48 hours post-injection (SNI mice; tested at 1, 24 and 48 hours after dosing): not sustained
C[C@@H](C(=O)N(C)Cc1cccc(F)c1)N1CC=C(c2c[nH]c3ncccc23)CC1 [ZINC000533478938] | 43 | 34.5 | 1470 | –
Cc1ccc([C@H]2CCN(CC3(O)CCC3)C2)c(C)c1 [ZINC000348332392] | 0.1 | 33.7 | 2.9 | –
c1ccc(CCCN2CCC(c3nnc4ccccn34)CC2)cc1 [Z163048780] | – | – | – | Ki (human σ2 receptor; read-out: σ2 Ki (affinity)): > 10000 nM
Fc1c(CN2CCN(C[C@@H]3CCCO3)CC2)ccc(Br)c1Cl [ZINC001237901728] | 0.1 | 27 | 1.6 | –
N/C(=N\Cc1ccc(F)cc1Br)NCC1CCC1 [ZINC000170908795] | 4.9 | 6.7 | 32.7 | –
C1=C(c2c[nH]c3ncccc23)CCN(CCCc2ccccc2)C1 [Z1241145220] | – | – | – | Ki (human σ2 receptor; read-out: σ2 Ki (affinity)): 3.7 nM; reduction of affinity on mutation ([2]; Gln77 mutant versus wild-type σ2): about 10 fold; reduction of affinity on mutation ([2]; His21 mutant versus wild-type σ2): about 10 fold
OC(CCc1ccccc1)CN1CCC(c2nnc3ccccn23)CC1 (stereo not shown) [Z1665798906] | – | – | – | σ2 activity in words (human σ2 receptor): σ2 inactive
Cc1ccc(CCC2CCN(C(=O)CN3C[C@@H]4CC[C@@H](O)[C@H]4C3)CC2)cc1 [ZINC000544117725] | 1.6 | 10 | 16.2 | –
COc1cccc2c1CCCC2CCCN1CCN(C2CCCCC2)CC1 (stereo not shown) [PB28, reference compound] | – | – | – | AUC0→t (AUClast) ([1]; brain): 229000 ng·min/mL (g); AUC0→∞ (AUCinf_obs) ([1]; brain): 240000 ng·min/mL (g); Cmax ([1]; brain): 948 ng/mL (g); Kel (Lambda_z) ([1]; brain): 0.00706 min⁻¹; T1/2 (HL_Lambda_z) ([1]; brain): 1.64 h; Tmax ([1]; brain): 1 h; AUC0→t (AUClast) ([1]; plasma): 8640 ng·min/mL (g); AUC0→∞ (AUCinf_obs) ([1]; plasma): 45900 ng·min/mL (g); Cmax ([1]; plasma): 42 ng/mL (g); Kel (Lambda_z) ([1]; plasma): 0.000937 min⁻¹; T1/2 (HL_Lambda_z) ([1]; plasma): 12.3 h; Tmax ([1]; plasma): 1 h; mice in which anti-allodynic effects were observed (SNI mice; systemic injection, 30 mg/kg): 60%
